# Bioassay records: PubChem, Broad Institute
# ARNT-TACC3 inh: ARNT/TACC3 interaction disruption; Q9Y6A5; AlphaScreen His-ARNT PAS-B/GST-TACC3 binding, luminescence; TACC3 fragment carries E629A point mutation; inhibition, % at 9.99 µM; actives 0.66% (n = 390,000);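 active = mean inhibition of replicates at least 50% and at least half of replicates each reaching 50%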;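 also: 0% = complete ARNT plus TACC3 wells and 100% = ARNT alone without TACC3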
# FGF22 binding: shifts melting point of recombinant human FGF22. recombinant FGF22 thermal shift, SYPRO orange fluorescence; percent of sucrose octasulfate shift, DMSO zero. Q9HCT0. activity (Tm shift, normalised), % at 9.99 µM. actives 1.5% (n = 340,000);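 active = mean Tm shift, scaled 0 neutral to 100 positive control, at about 1.3% or above, every replicate too, limit read from the data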
# Target sequence (Q9HCT0 whole entry, looked up): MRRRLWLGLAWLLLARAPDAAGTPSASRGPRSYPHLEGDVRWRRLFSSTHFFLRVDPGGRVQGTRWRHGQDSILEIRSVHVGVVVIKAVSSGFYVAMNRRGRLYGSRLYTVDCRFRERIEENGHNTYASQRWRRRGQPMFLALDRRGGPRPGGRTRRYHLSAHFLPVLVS
# FN deposition inh: fibronectin deposition inhibition. actives 0.086% (n = 350,000). inhibition, % at 12.6 µM. AH1F fibroblasts, Alexa488-fibronectin deposition fluorescence, overnight;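 active = mean inhibition across replicates of 30% or more, regardless of how many single replicates reach that level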;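 also: positive control wells lacked labelled fibronectin entirely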
#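 Material – AH1F fibroblast monolayer, labelled fibronectin deposition · Reagent – labelled fibronectin 24 nM · Timing – 1 h adhesion, overnight exposure · Measured by – fluorescence at 485 nm excitation, 525 nm emission · Read-out – inhibition of fibronectin deposition signal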
# PDI inh: PDI (human) enzyme inhibition | PDI insulin aggregation turbidity, A650, 90 min | inhibition, % at 10 µM | P07237 | actives 0.052% (n = 350,000) | AID 588391;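 active = mean inhibition across replicates of 30% or more, whatever share of single replicates reach that level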
# AF4-AF9 inh: blocks AF4 peptide binding to human AF9 | AID 651704 | P42568 | inhibition, % at 10 µM | AlphaScreen, biotin-AF4 peptide binding to FLAG-AF9 | actives 0.47% (n = 350,000);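 active = every replicate reaching a set inhibition limit, whatever the replicate mean, cut at about 25% in these data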;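 also: 0% = plate neutral control median and 100% = total signal loss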
# ERp5 inh: ERp5 (human) disulfide isomerase inhibition. AID 651711. inhibition, % at 9.99 µM. actives 0.05% (n = 350,000). ERp5 insulin aggregation, absorbance 650 nm, 90 min. Q15084;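 active = mean replicate inhibition above about 25%, with every replicate also reaching it, limit read from the data, passing the limit was not always enough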
# Target sequence (Q15084 whole entry, looked up): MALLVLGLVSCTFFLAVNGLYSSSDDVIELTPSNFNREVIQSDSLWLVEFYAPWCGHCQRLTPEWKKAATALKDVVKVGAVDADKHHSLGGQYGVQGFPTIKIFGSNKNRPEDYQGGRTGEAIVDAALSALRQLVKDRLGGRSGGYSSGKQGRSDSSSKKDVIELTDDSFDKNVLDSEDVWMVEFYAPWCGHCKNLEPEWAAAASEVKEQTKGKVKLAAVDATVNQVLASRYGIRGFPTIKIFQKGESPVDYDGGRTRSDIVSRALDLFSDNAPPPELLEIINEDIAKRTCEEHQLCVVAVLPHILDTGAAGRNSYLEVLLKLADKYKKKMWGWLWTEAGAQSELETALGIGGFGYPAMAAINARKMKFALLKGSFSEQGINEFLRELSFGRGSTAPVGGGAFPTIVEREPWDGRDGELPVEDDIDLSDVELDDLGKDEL
# Starred values were filed as active, the others as inactive; nt = not tested or not shown; + = active, no number. Sampled rows, rich in hits. Any-hit rate of the full collection: about 2.1%.
SMILES,ARNT-TACC3 inh,FGF22 binding,FN deposition inh,PDI inh,AF4-AF9 inh,ERp5 inh
CCOC(=O)c1cc(-c2ccc(F)cc2)n(CC(=O)NC(C)CC)c1C (centres undefined),3,43*,-11,-1,-1,0
Cc1[nH][nH]c(=O)c1C(c1cc(Br)ccc1O)c1c(C)[nH][nH]c1=O,+,0,4,-6,4,1
Cc1cc(C)c2oc(C(=O)Nc3ccc(S(=O)(=O)Nc4nccs4)cc3)cc(=O)c2c1,4,43*,3,-2,7,2
C[C@H](CO)N1C[C@H](C)[C@@H](CN(C)C(=O)c2ccccn2)Oc2ncc(Br)cc2C1=O,28,0,5,nt,-2,3
CCN1C(=O)/C(=C2/Sc3ccccc3N2CC)S/C1=N\c1ncn[nH]1,22,44*,-2,-2,15,6
C[C@@H]1CCCCO[C@@H](CN(C)C(=O)Nc2ccc3c(c2)OCO3)[C@H](C)CN([C@@H](C)CO)C(=O)c2cc(NC(=O)CCCN(C)C)ccc2O1,-5,0,nt,nt,4,-6
O=C(COC(=O)C1CCC(=O)N1)Nc1ccccc1Br (centres undefined),-15,43*,-3,3,-6,-1
Oc1ccc(Cl)c2cccnc12,7,0,6,-5,4,5
CN(C)S(=O)(=O)c1ccc2nnn(O)c2c1,-6,43*,2,2,-1,3
Cc1cc(NS(=O)(=O)c2ccc(Nc3nc(-c4ccc(C)c(C)c4)cs3)cc2)no1,3,nt,-11,11,nt,nt
CCCNC(=O)Nc1ccc2c(c1)C(=O)N(C)C[C@H](OC)[C@@H](C)CN(CC1CCCC1)[C@@H](C)CO2,nt,nt,2,nt,nt,nt
C[C@@H]1CN([C@H](C)CO)C(=O)c2cccc(NC(=O)Nc3cccc4ccccc34)c2O[C@@H]1CN(C)S(=O)(=O)c1cccs1,2,0,2,nt,0,-2
CCOC(=O)c1cc(-c2cccnc2)nn1-c1ccccc1C,-8,44*,7,-1,-2,1
C[C@@H]1CCCCO[C@H](CN(C)CC2CCCCC2)[C@H](C)CN([C@H](C)CO)C(=O)c2cc(NS(=O)(=O)c3cccs3)ccc2O1,0,0,nt,nt,17,-1
COc1cc(N=c2oc3c(C)ncc(CO)c3cc2C(N)=O)cc(OC)c1OC,35*,0,0,-1,3,2
Cn1cccc1-c1cc(C(=O)N/N=C/c2ccc(Cl)cc2)[nH]n1,19,0,-6,4,4,-8
O=C(NCCS(=O)(=O)N1CCN(c2ccc(F)cc2)CC1)c1ccc(Br)o1,-20,0,34*,0,-1,nt
COc1ccc(CN(C)C[C@H]2Oc3ccc(NC(=O)C4CCCCC4)cc3CC(=O)N([C@@H](C)CO)C[C@H]2C)cc1,-2,1.7*,nt,nt,-2,0
COc1ccc2c3c(n(C)c2c1)[C@@H](CO)N(C(=O)Cc1ccccn1)CC31CN(CC2CCCC2)C1,nt,0,-1,nt,8,-7
C[C@@H]1CN([C@@H](C)CO)C(=O)c2ccccc2-c2ccccc2CO[C@@H]1CN(C)C(=O)Nc1ccc2c(c1)OCO2,6,0,-7,nt,-3,-5
C[C@@H]1CN([C@@H](C)CO)C(=O)c2cc(NC(=O)c3ccncc3)ccc2O[C@@H](C)CCCCO[C@@H]1CN(C)S(=O)(=O)c1ccc(F)cc1,2,1,-6,nt,-3,3
C[C@H]1CN([C@@H](C)CO)C(=O)Cc2cc(NC(=O)Nc3cccc4ccccc34)ccc2O[C@H]1CN(C)Cc1ccc(Oc2ccccc2)cc1,42,0,nt,nt,0,-1
COc1ccc(Cc2nnc(N/N=C/c3ccc(O)cc3)[nH]c2=O)cc1OC,92*,nt,-7,2,nt,nt
CCCC(=O)Nc1ccc2c(c1)OC[C@H](C)N(Cc1ccccc1)C[C@@H](C)[C@H](OC)CN(C)C2=O,-1,0,-7,nt,3,3
Cc1nc(CN2CCCCC2)cc(=O)[nH]1,-6,43*,0,5,2,8
SMILES,ARNT-TACC3 inh,FGF22 binding,FN deposition inh,PDI inh,AF4-AF9 inh,ERp5 inh
C[C@@H]1CN([C@@H](C)CO)C(=O)c2cc(NS(=O)(=O)c3ccc(F)cc3)ccc2O[C@@H](C)CCCCO[C@H]1CN(C)C(=O)Nc1ccc(F)cc1,24,0,20,nt,nt,nt
COc1cccc(NC(=O)N(C)C[C@@H]2Oc3cc(C#Cc4ccccc4)ccc3S(=O)(=O)N([C@@H](C)CO)C[C@H]2C)c1,13,0,-8,nt,nt,nt
O=C(CN1C(=O)/C(=C/c2cccc(Br)c2)SC1=S)Nc1cccnc1,-3,44*,-3,-20,-3,-7
C[C@H]1CN([C@@H](C)CO)C(=O)Cc2cc(NC(=O)Nc3ccc(F)cc3)ccc2O[C@H]1CN(C)C(=O)NC1CCCCC1,2,0,nt,nt,-2,1
O=C(C[C@@H]1C[C@@H]2c3cc(NS(=O)(=O)c4ccc(F)cc4)ccc3O[C@@H]2[C@H](CO)O1)NCCN1CCCCC1,-3,0,-12,nt,6,-2
Oc1ccc(Cl)cc1Sc1cc(Cl)ccc1O,6,2.3*,13,9,-1,2
COc1ccccc1N1CCN(Cc2cc(Br)c(O)c3ncccc23)CC1,nt,0,22,nt,27*,2
O=C(Oc1c(CN2CCOCC2)cc(Cl)c2cccnc12)c1ccccc1Cl,71*,0,2,0,17,-5
CC(=O)Nc1cccc(NC(=O)c2ccc(COc3ccccc3)cc2)c1,-10,43*,6,-5,1,2
CC(=NNC(=S)N(Cc1ccccn1)Cc1ccccn1)c1cnccn1,64*,0,14,2,2,-6
C[C@H]1CN([C@@H](C)CO)C(=O)c2cc(NC(=O)CCC(F)(F)F)ccc2O[C@@H]1CN(C)C(=O)NC1CCCCC1,-19,0,nt,nt,-2,-3
O=[N+]([O-])c1ccc(O)c(/C=N/Nc2ccccn2)c1,61*,0,5,2,5,-1
CN(c1cccc(NC(=O)c2ccc(N(C)S(=O)(=O)c3ccccc3)cc2)c1)S(C)(=O)=O,1,0,7,-3,3,-3
CCCOc1ccc(Cc2nn3c(=O)/c(=C/c4ccco4)sc3nc2=O)cc1,32*,nt,-12,-2,nt,nt
CCOC(=O)c1cnc[nH]c1=O,6,0,-7,8,0,0
CCCCNC(=O)CSc1nc2c(sc(=S)n2-c2cc(Cl)ccc2OC)c(=O)[nH]1,-2,1.4*,-2,1,-1,-3
S=C(NCC1CCCO1)NC1CCCCC1 (centres undefined),-3,43*,3,-3,-5,0
O=C1CN(S(=O)(=O)Cc2ccccc2)C[C@@H]2[C@H](c3ccc(C#Cc4ccccc4)cc3)[C@H](CO)N12,nt,nt,1,nt,-1,-2
